Data taken from ChEMBL document CHEMBL2375278, “Small-molecule inhibitors of cathepsin L incorporating functionalized ring-fused molecular frameworks” (Bioorg Med Chem Lett, 2013).

Key:
Procathepsin L = Procathepsin L (Homo sapiens, UniProt P07711); experiment: Inhibition of human liver Cathepsin L using Z-Phe-Arg-aminomethylcoumarin as substrate incubated for 5 mins prior to substrate addition measured for 5 mins by fluorometric analysis
In short: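 Assay run with 2% DMSO in the well and a five-minute pre-incubation before substrate. Substrate was used at 50 µM. Activity is reported as IC₅₀ (nM).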

Cathepsin B = Cathepsin B (Homo sapiens, UniProt P07858); experiment: Inhibition of human liver Cathepsin B using Z-Arg-Arg-aminomethylcoumarin as substrate incubated for 5 mins prior to substrate addition measured for 5 mins by fluorometric analysis
In short: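 Assay run with 2% DMSO in the well and a five-minute pre-incubation before substrate. Substrate was used at 60 µM. Activity is reported as IC₅₀ (nM).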

Homo sapiens = species: Homo sapiens; experiment: Selectivity ratio of IC50 for human liver Cathepsin B to IC50 for human liver Cathepsin L

Chain of Procathepsin L (P07711 whole entry): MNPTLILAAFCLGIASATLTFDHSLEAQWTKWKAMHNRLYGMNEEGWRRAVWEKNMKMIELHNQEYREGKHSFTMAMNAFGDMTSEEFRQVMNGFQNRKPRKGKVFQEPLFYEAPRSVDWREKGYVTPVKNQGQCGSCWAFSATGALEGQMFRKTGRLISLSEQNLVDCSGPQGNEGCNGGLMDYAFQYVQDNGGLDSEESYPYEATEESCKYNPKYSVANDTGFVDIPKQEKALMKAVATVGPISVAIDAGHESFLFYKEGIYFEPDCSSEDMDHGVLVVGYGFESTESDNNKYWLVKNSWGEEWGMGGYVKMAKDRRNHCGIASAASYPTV

Row | IC50 (Procathepsin L) | IC50 (Cathepsin B) | Ratio IC50 (Homo sapiens) | Compound
1 | > 10 µM | > 10 µM |  | NC(=S)N/N=C1\CCCS(=O)(=O)c2ccc([N+](=O)[O-])cc21
2 | > 10 µM | > 10 µM |  | NC(=S)N/N=C1\CCNc2ccccc21
3 | ≥ 10 µM | > 10 µM |  | NC(=S)N/N=C1\CCCSc2cc(F)c(F)cc21
4 | > 10 µM | > 10 µM |  | NC(=S)N/N=C1\CCc2ccc(Br)cc21
5 | > 10 µM | > 10 µM |  | NC(=S)N/N=C1\CCCS(=O)(=O)c2cc(F)c(F)cc21
6 | > 10 µM | > 10 µM |  | CN1CC/C(=N\NC(N)=S)c2cc(Br)ccc21
7 | > 10 µM | > 10 µM |  | NC(=S)N/N=C1\CCCc2cc(N)ccc21
8 | > 10 µM | > 10 µM |  | N=C(N)N/N=C1\CCSc2ccc([N+](=O)[O-])cc21
9 | > 10 µM | > 10 µM |  | NC(=S)N/N=C1\CC(Nc2ccccc2)c2ccc(Br)cc21 (configuration not stated)
10 | > 10 µM | > 10 µM |  | NC(=S)N/N=C1\CCCc2c(O)cccc21
11 | 1.74 µM | > 10 µM | > 5.7 | NC(=S)N/N=C1\CC[S+]([O-])c2ccc([N+](=O)[O-])cc21 (configuration not stated)
12 | > 10 µM | > 10 µM |  | COc1ccc2c(c1)CCC/C2=N\NC(N)=S
13 | 0.658 µM | > 10 µM | > 15.2 | NC(=S)N/N=C1\CCCSc2ccc([N+](=O)[O-])cc21
14 | > 10 µM | > 10 µM |  | NC(=S)N/N=C1\CC(c2ccccc2)Oc2ccccc21 (configuration not stated)
15 | > 10 µM | > 10 µM |  | N=C(N)N/N=C1\CCS(=O)(=O)c2ccc([N+](=O)[O-])cc21
16 | > 10 µM | > 10 µM |  | CC(=O)N1CC/C(=N\NC(N)=S)c2ccccc21
17 | > 10 µM | > 10 µM |  | NC(=S)N/N=C1\CCc2ccccc2C1
18 | > 10 µM | > 10 µM |  | NC(=S)N/N=C1\CCS(=O)(=O)c2ccc(N)cc21
19 | > 10 µM | > 10 µM |  | NC(=S)NN=C1c2cc([N+](=O)[O-])ccc2-c2ccc([N+](=O)[O-])cc21
20 | 0.449 µM | > 10 µM | > 20 | NC(=S)N/N=C1\CCNc2ccc([N+](=O)[O-])cc21
21 | 0.338 µM | > 10 µM | > 20 | NC(=S)N/N=C1\CCNc2c1cc([N+](=O)[O-])cc2[N+](=O)[O-]
22 | 0.164 µM | > 10 µM | > 20 | NC(=S)N/N=C1\CCNc2ccc(Br)cc21
23 | > 10 µM | > 10 µM |  | COc1cccc2c1CCC/C2=N\NC(N)=S
24 | > 10 µM | > 10 µM |  | NC(=S)N/N=C1\CCNc2c(Cc3ccccc3)cccc21
25 | > 10 µM | > 10 µM |  | COc1ccc2c(c1)/C(=N/NC(N)=S)CCC2
26 | 0.369 µM | > 10 µM | > 20 | NC(=S)N/N=C1\CCOc2ccc(Cl)cc21
27 | > 10 µM | > 10 µM |  | NC(=S)N/N=C1\CCCCc2ccccc21
28 | > 10 µM | > 10 µM |  | CS(=O)(=O)c1ccc2c(c1)/C(=N/NC(N)=S)CCS2(=O)=O

Row | Compound | IC50 (Procathepsin L) | IC50 (Cathepsin B) | Ratio IC50 (Homo sapiens)
29 | NC(=S)N/N=C1\CCN([N+](=O)[O-])c2ccccc21 | > 10 µM | > 10 µM | 
30 | NC(=S)N/N=C1\CCN([N+](=O)[O-])c2ccc([N+](=O)[O-])cc21 | 0.228 µM | > 10 µM | > 20
